HCV core dimer: inhibitors of HCV core protein dimerization, primary screen, biochemical, TR-FRET, high-throughput; AID 1899, 2009; 300,000 compounds, 0.33% hits; inhibition, % at 5 µM; TR-FRET GST/Flag-core106 dimerization, 1536-well;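 active = inhibition above the mean of all tested compounds plus 3 SD, set per screening campaign, cut at about 45% in these data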
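Material: GST/Flag-tagged HCV core106 proteins. Incubation: 4 h, 22.5 °C incubation. Read-out basis: inhibition (%) from 671 over 617 nm ratio. Measured by: TR-FRET, excitation 340 nm, emission 617 and 671 nm.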
HCV NS3 hel inh: inhibitors of HCV NS3 helicase, primary screen, biochemical, Cy5 molecular beacon fluorescence. NS3 helicase DNA unwinding. 290,000 compounds, 0.56% hits. inhibition, % at 10.9 µM. AID 1800, 2009. Hepatitis C virus NS3 helicase;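 active = inhibition above the mean of all tested compounds plus 3 SD, set per campaign, cut at about 35% in these data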;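 note: 0% = DMSO wells and 100% = thioflavine S control wells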
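Measured by: Cy5 fluorescence, 0 and 60 min reads / Assay system: NS3 helicase fragment of HCV / Control set: low DMSO, high thioflavine S at 110 µM / Times: 1 h reaction at 25 °C, ATP-initiated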
EBNA-1 inhibitor: EBNA-1 DNA-binding inhibitors, primary screen, biochemical, fluorescence polarization. inhibition, % at 14.8 µM. 300,000 compounds, 0.34% hits. AID 1950, 2009; in the data active = inhibition above about 28%
ZTA counter: blocks Epstein-Barr virus ZTA, an EBNA-1 counter-screen; P03206; inhibition, % at 11 µM; 320,000 compounds, 0.15% hits; ZTA-DNA binding, fluorescence polarization; AID 2234; in the data active = inhibition above about 33%
Target sequence (P03206 whole entry, looked up): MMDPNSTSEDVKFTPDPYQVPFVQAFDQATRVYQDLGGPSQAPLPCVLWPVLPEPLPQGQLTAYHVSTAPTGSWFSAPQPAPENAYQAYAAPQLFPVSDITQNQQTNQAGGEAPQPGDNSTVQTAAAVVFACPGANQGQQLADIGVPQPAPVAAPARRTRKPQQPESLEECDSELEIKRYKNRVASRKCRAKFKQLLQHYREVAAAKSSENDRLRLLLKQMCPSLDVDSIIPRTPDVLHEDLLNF
PfM18AAP inh: PfM18AAP inhibitors, malaria aminopeptidase, primary screen, biochemical, QFRET, recombinant enzyme | M18 aspartyl aminopeptidase (Plasmodium falciparum 3D7) | 290,000 compounds, 1.2% hits | H-Glu-NHMec fluorogenic cleavage | inhibition, % at 7.35 µM;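 active = inhibition above the campaign mean inhibition over all tested compounds plus 3 SD, cut at about 28% in these data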;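 note: 0% = plate median of test compound wells and 100% = 2 mM ZnCl2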
ALR H2O2 inh: inhibitors of human ALR sulfhydryl oxidase, primary screen, biochemical, H2O2 detection, HRP-luminol luminescence, single point | FAD-linked sulfhydryl oxidase ALR (Homo sapiens), P55789 | purified ALR, DTT oxidation | inhibition, % (concentration not given with the values) | 290,000 compounds, 3.8% hits;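 active = mean replicate inhibition above about 79%, with every replicate also reaching it, limit read from the data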
Target sequence (P55789 whole entry, looked up): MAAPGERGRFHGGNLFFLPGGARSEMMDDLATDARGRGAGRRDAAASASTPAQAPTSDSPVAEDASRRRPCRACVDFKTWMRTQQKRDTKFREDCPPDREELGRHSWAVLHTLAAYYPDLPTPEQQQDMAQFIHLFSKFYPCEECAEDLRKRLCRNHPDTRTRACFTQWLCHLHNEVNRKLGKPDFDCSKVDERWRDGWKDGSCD
Starred values were filed as active, the others as inactive; nt = no result shown. Compounds with a hit are over-represented: about 5.2% of the library has one in this group of screens.

SMILES	HCV core dimer	HCV NS3 hel inh	EBNA-1 inhibitor	ZTA counter	PfM18AAP inh	ALR H2O2 inh
C=CCNC(=O)c1nc2ccccc2s1	-1	4	6	-9	12	nt
COc1ccc(C(=O)NCC(=O)OCC(=O)c2ccc3c(c2)NC(=O)CO3)cc1	0	0	-7	-1	-11	-9
O=C(C=C=Nc1ccccc1)C(=O)N=C=Cc1ccccc1	-3	-6	-9	-9	3	7
O=C(NC(=S)NCCOCc1ccc(Cl)cc1)c1cccnc1	1	4	-1	2	-14	9
Cn1ncc(Cl)c1C(=O)N1CCC(Cc2ccccc2)CC1	2	-8	-6	-12	-5	-6
CC1C/C(=N/Nc2nc3ccccc3[nH]2)CC(C)(C)C1 (stereo not given)	-3	-14	12	-5	14	99*
Clc1ccc(C2=Nc3cc(Cl)ccc3OC2)cc1	-5	-2	-5	2	-3	-10
CC1CCCCN1C(=O)c1ccc(Br)o1 (stereo not given)	0	5	-7	6	-13	-3
N#Cc1ccsc1NC(=O)CN1CCN(c2ccc(O)cc2)CC1	4	10	-14	2	30*	99*
O=C(O)C1CCc2sc3[nH]c(=S)n(-c4ccccc4)c(=O)c3c21 (stereo not given)	-3	-2	3	-3	31*	1
CC1CCCCN1C(=O)c1cc2ccccc2cc1O (stereo not given)	1	-5	-5	6	1	15
Cc1ccn2cc(-c3cccc(NC(=O)CCC(=O)O)c3)nc2c1	-6	2	-17	-7	-4	98*
N#C/C(=C\c1ccc(N2CCCCC2)o1)C(N)=O	-33	7	12	0	15	90*
CCN(CC)C(=O)CSc1nc(O)c(Cc2ccc(OC)cc2)c(=O)[nH]1	-6	-8	-8	2	-10	98*
CCSc1ncc(/C=N/Nc2ccccc2)n1C	-20	-4	-8	-7	-6	99*
O=C(CSc1c[nH]c2ccccc12)NCc1ccc2c(c1)OCO2	-7	-4	-1	0	-2	98*
O=C(/C=C/C(=O)N1CCc2ccccc2C1)N1CCc2ccccc2C1	6	11	-10	-6	-1	85*
COC(=O)C1=C(NC(=O)c2cccc(OC)c2)CCS1	1	-2	-5	-6	4	97*
COc1ccc(C(=O)NC(=S)NNC(=O)c2ccco2)cc1	-21	5	5	1	-4	100*
COC(=O)c1ccc(NC(=O)Cn2c(-c3nonc3N)nc3ccccc32)cc1	6	0	10	21	-18	-5
O=C(Nc1nccs1)c1cc(-c2ccco2)nc2ccccc12	84*	18	-3	9	-5	nt
COc1ccc(C(=O)COC(=O)c2ccc(OC)c(OC)c2)cc1OC	3	-4	12	12	-15	28
CN1CN(C)c2cccc3cccc1c23	-14	-5	0	-8	5	98*
CCOc1ccc(C(=O)N[C@H](C(=O)Nc2cccc(S(=O)(=O)N3CCCCC3)c2)C(C)C)cc1	10	14	42*	-13	6	-5
O=C(COc1ccccc1)NNc1nc2c(F)cc(F)cc2s1	4	-2	-2	-2	2	-12
SMILES	HCV core dimer	HCV NS3 hel inh	EBNA-1 inhibitor	ZTA counter	PfM18AAP inh	ALR H2O2 inh
C=CCn1c(NCCO)nc2sc3c(c2c1=O)CCC3	-2	10	-3	6	1	86*
Cn1c(Cc2ccccc2)n[nH]c1=S	-14	-7	4	-13	30*	6
COc1ccc(NC(=S)NNC(=O)c2ccco2)c(OC)c1	-1	3	6	-8	12	77*
Cc1cc2c3c([nH]c2cc1S(=O)(=O)NCCCOC(C)C)CC(C)(C)CC3=O	1	-4	8	22	-1	-3
CC(=O)NC12CC3CC(C1)CC(C(=O)N(C)Cc1cccc(Cl)c1Cl)(C3)C2	nt	-3	nt	nt	1	-18
COc1ccc(CNC(=O)CSc2ncnc3ccccc23)cc1OC	-1	-1	-12	4	-2	89*
O=C(NCc1ccccc1)c1cccc(COc2ccccc2Cl)c1	6	-14	-6	-7	-2	-2
COc1cc(/C=N/NC(=O)C(N)=O)cc(OC)c1O	-7	1	6	13	25	99*
Cc1ccc(S(=O)(=O)N2CCOCC2)cc1NC(=O)Cn1nc(C)c([N+](=O)[O-])c1C	-3	nt	-7	-5	nt	-3
CC1CCN(CCCNC(=O)c2ccc(CSCc3cccc(Cl)c3)o2)CC1	-3	-13	7	0	-8	99*
COc1ccc(C2CC(c3cccs3)=NN2C(=O)CSc2nc(=O)n3ccc(C)cc3n2)cc1 (stereo not given)	48*	nt	-8	-5	nt	-5
Cc1[nH]c2ccccc2c1SCCNC(=O)c1ccc(Br)o1	-2	-5	6	-1	-10	78*
Cc1cc(C)c(NC(=O)COC(=O)c2cccc3c2C(=O)c2ccccc2C3=O)c(C)c1	16	-15	-15	-12	-4	nt
COC(=O)c1ccc2c(c1)nc(C)n2CCO	5	1	-8	-6	6	-30
Cn1nc(-c2ccc(Cl)cc2)c2cc(C(=O)NCC3CCCO3)sc21 (stereo not given)	0	-1	3	4	-1	93*
Cc1cc(NC(=O)Cc2ccccc2[N+](=O)[O-])no1	1	5	-13	-4	-3	-19
COc1cc(C(=O)OCC(=O)N2CCC(Cc3ccccc3)CC2)cc(OC)c1OC	-3	nt	-1	2	nt	3
Cc1cc([N+](=O)[O-])cc2c1NC(c1ccccn1)C1CC=CC21 (stereo not given)	49*	9	2	6	2	nt
c1ccc(-c2nc(CSc3n[nH]c(-c4cccs4)n3)cs2)cc1	3	-12	-20	0	-12	98*
O=C(Nc1ccc(-c2nc3ccccc3s2)cc1)C1=COCCO1	0	3	43*	1	2	-5
O=C(CCCCCNC(=O)c1ccccc1Cl)N/N=C/c1ccco1	1	3	-2	-9	5	-3
Cc1csc(NC(=O)CSc2sc3c(O)cc(=O)[nH]c3c2C#N)n1	4	22	1	3	17	99*
Cc1ccc(C)c(-c2nnc(NC(=O)Cc3ccccc3)o2)c1	-8	16	-11	13	8	8
O=C(c1cc(-c2ccc(O)cc2)on1)N1CCN(c2ccccc2)CC1	0	-10	-6	-3	5	81*
Cc1ccc(C(=O)NNc2c3ccccc3nc3ccccc23)cc1	-16	-1	-5	3	9	22

Screening data from PubChem.
